Measurements taken from ChEMBL document CHEMBL5136958, “The development of HEC-866 and its analogues for the treatment of idiopathic pulmonary fibrosis” (RSC Med Chem, 2021).
Calls of active or inactive are those of the source. No cut-off for these calls is given here.

How the values were obtained:
[1] = Intrinsic clearance in mouse liver microsomes by LC-MS/MS analysis; assay type: ADME, Microsome; conditions: read-out: CLH
How it was run: (§1)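 Liver microsomes were incubated with the compound at 37 °C with NADPH as cofactor and sampled at 0, 5, 15, 30 and 60 min. Half-life (min) and in vitro CLint (mL min⁻¹ kg) were derived from these samples.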

Rattus norvegicus [2] = assay: Antifibrotic activity against bleomycin-induced pulmonary fibrosis in Sprague-Dawley rat assessed as reduction in lung hydroxyproline content at 6 mg/kg, po administered daily for 1 to 14 days starting from post bleomycin stimulation; assay type: functional, organism-based; conditions: time 1-14 day
[3] = Half life in dog at 5 mg/kg, po by LC-MS/MS analysis; assay type: ADME, organism-based, Canis lupus familiaris; conditions: in vivo
[4] = Intrinsic clearance in human liver microsomes by LC-MS/MS analysis; assay type: ADME, Microsome; conditions: read-out: CLH
How it was run: (§2)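 Liver microsomes (human, monkey, dog, rat, mouse) incubated with test compound at 37 °C with NADPH cofactor; samples at 0, 5, 15, 30, 60 min for half-life and in vitro CLint.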

[5] = Volume of distribution at steady state in Sprague-Dawley rat model of bleomycin-induced pulmonary fibrosis at 2 mg/kg, iv by LC-MS/MS analysis; assay type: ADME, organism-based; conditions: in vivo, read-out: Vdss
How it was run: (§3)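 Male Sprague-Dawley rats with induced pulmonary fibrosis were dosed 2.0 mg kg⁻¹ i.v. or 5.0 mg kg⁻¹ p.o. Plasma was stored at -70 °C, and the supernatant was analysed by LC-MS/MS.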

Cytochrome P450 2D6 = Cytochrome P450 2D6 (Homo sapiens, UniProt P10635); assay: Inhibition of CYP2D6 in human liver microsomes by LC-MS/MS analysis; assay type: ADME, Microsome
How it was run: (§4)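 Human microsomes incubated with CYP-specific substrates (1A2, 2C9, 2C19, 2D6, 3A4) and test compound at 0.0–10 μM; IC50 determined.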

[6] = Half life in Sprague-Dawley rat model of bleomycin-induced pulmonary fibrosis at 2 mg/kg, iv by LC-MS/MS analysis; assay type: ADME, organism-based; conditions: in vivo
How it was run: (§5)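 Male Sprague-Dawley rats with induced pulmonary fibrosis; single i.v. (2.0 mg kg⁻¹) or p.o. (5.0 mg kg⁻¹) administration. Plasma samples stored at −70 °C; the supernatant was analysed by LC-MS/MS for PK parameters.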

[7] = Intrinsic clearance in dog liver microsomes by LC-MS/MS analysis; assay type: ADME, Canis lupus familiaris, Microsome; conditions: read-out: CLH; how it was run: as §2
[8] = Clearance in dog at 1 mg/kg, iv by LC-MS/MS analysis; assay type: ADME, organism-based, Canis lupus familiaris; conditions: in vivo
[9] = Volume of distribution at steady state in cynomolgus monkey at 1 mg/kg, iv by LC-MS/MS analysis; assay type: ADME, organism-based, Macaca fascicularis; conditions: in vivo, read-out: Vdss
[10] = Half life in cynomolgus monkey at 5 mg/kg, po by LC-MS/MS analysis; assay type: ADME, organism-based, Macaca fascicularis; conditions: in vivo
[11] = Half life in dog liver microsomes by LC-MS/MS analysis; assay type: ADME, Canis lupus familiaris, Microsome; how it was run: as §2
HFL1 [12] = assay: Antifibrotic activity in TGF-beta1-induced HFL1 cell injury assessed as down regulation of collagen 1 mRNA expression at 0.625 to 10 uM measured after 24 hrs by RT-PCR analysis; assay type: functional, cell-based; conditions: Homo sapiens, dose 0.625-10 µM
How it was run: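 TGF-β1-induced HFL-1 cells treated 24 h (test range 0.625–10 μM; comparator 3 mM); collagen 1 and collagen 3 mRNA measured by RT-PCR; mean of n = 3.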

[13] = Clearance in cynomolgus monkey at 1 mg/kg, iv by LC-MS/MS analysis; assay type: ADME, organism-based, Macaca fascicularis; conditions: in vivo
[14] = Half life in monkey liver microsomes by LC-MS/MS analysis; assay type: ADME, Macaca mulatta, Microsome; conditions: rhesus monkey; how it was run: as §2
[15] = AUClast in cynomolgus monkey at 5 mg/kg, po by LC-MS/MS analysis; assay type: ADME, organism-based, Macaca fascicularis; parameters: time 0 - last, dose 5 mg/kg, route po; conditions: in vivo
[16] = Cmax in Sprague-Dawley rat model of bleomycin-induced pulmonary fibrosis at 5 mg/kg, po by LC-MS/MS analysis; assay type: ADME, organism-based; parameters: dose 5 mg/kg, route po; conditions: in vivo; how it was run: as §5
HFL1 [17] = assay: Antiproliferative activity against human HFL1 cells assessed as reduction in cell proliferation measured after 24 hrs by CCK-8 assay; assay type: functional, cell-based; conditions: HFL1, 24 h
How it was run: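 Human fetal lung fibroblasts (HFL-1); growth inhibition quantified with CCK-8; IC50 averaged from 3 experiments, each in duplicate.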

[18] = biological target: Voltage-gated inwardly rectifying potassium channel KCNH2 (Homo sapiens, UniProt Q12809); assay: Inhibition of human ERG stably expressed in CHO cells by automated Qpatch clamp method; assay type: toxicity, cell-based
How it was run: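 CHO cell line stably transfected with hERG cDNA expressing hERG channels; channel inhibition measured, IC50 reported.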

Rattus norvegicus [19] = assay: Antifibrotic activity against bleomycin-induced pulmonary fibrosis in po dosed Sprague-Dawley rat assessed as reduction in histopathological changes administered daily for 1 to 14 days starting from post bleomycin stimulation by H and E staining based assay; assay type: functional, organism-based; conditions: dose 2-6 mg/kg, time 1-14 day, DDE = dose-dependent effect
How it was run: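 Bleomycin-induced lung fibrosis in SD rats; oral dosing daily from day 1 for 14 days; saline for sham and bleomycin groups; comparator 100 mg kg⁻¹ d, test doses 2 and 6 mg kg⁻¹ d; lung pathology assessed by HE histology.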

[20] = AUClast in Sprague-Dawley rat model of bleomycin-induced pulmonary fibrosis at 2 mg/kg, iv by LC-MS/MS analysis; assay type: ADME, organism-based; parameters: time 0 - last, dose 2 mg/kg, route iv; conditions: in vivo; how it was run: as §5
[21] = AUC(infinity) in Sprague-Dawley rat model of bleomycin-induced pulmonary fibrosis at 2 mg/kg, iv by LC-MS/MS analysis; assay type: ADME, organism-based; parameters: time infinity, dose 2 mg/kg, route iv; conditions: in vivo; how it was run: as §5
[22] = Half life in dog at 1 mg/kg, iv by LC-MS/MS analysis; assay type: ADME, organism-based, Canis lupus familiaris; conditions: in vivo
[23] = Intrinsic clearance in monkey liver microsomes by LC-MS/MS analysis; assay type: ADME, Macaca mulatta, Microsome; conditions: rhesus monkey, read-out: CLH; how it was run: as §1
[24] = Tmax in Sprague-Dawley rat model of bleomycin-induced pulmonary fibrosis at 5 mg/kg, po by LC-MS/MS analysis; assay type: ADME, organism-based; conditions: in vivo; how it was run: as §3
[25] = Toxicity in po dosed Sprague-Dawley rat administered once daily for 28 days; assay type: organism-based; conditions: in vivo, time 28 day
[26] = Half life in mouse liver microsomes by LC-MS/MS analysis; assay type: ADME, Microsome; how it was run: as §2
[27] = Clearance in Sprague-Dawley rat model of bleomycin-induced pulmonary fibrosis at 2 mg/kg, iv by LC-MS/MS analysis; assay type: ADME, organism-based; conditions: in vivo; how it was run: as §5
[28] = Intrinsic clearance in rat liver microsomes by LC-MS/MS analysis; assay type: ADME, Microsome; conditions: read-out: CLH; how it was run: as §1
[29] = Oral bioavailability in Sprague-Dawley rat model of bleomycin-induced pulmonary fibrosis at 5 mg/kg by LC-MS/MS analysis; assay type: ADME, organism-based; conditions: in vivo; how it was run: as §3
[30] = Cmax in dog at 5 mg/kg, po by LC-MS/MS analysis; assay type: ADME, organism-based, Canis lupus familiaris; parameters: dose 5 mg/kg, route po; conditions: in vivo
[31] = AUClast in Sprague-Dawley rat model of bleomycin-induced pulmonary fibrosis at 5 mg/kg, po by LC-MS/MS analysis; assay type: ADME, organism-based; parameters: time 0 - last, dose 5 mg/kg, route po; conditions: in vivo; how it was run: as §5
[32] = Half life in rat liver microsomes by LC-MS/MS analysis; assay type: ADME, Microsome; how it was run: as §2
[33] = Half life in cynomolgus monkey at 1 mg/kg, iv by LC-MS/MS analysis; assay type: ADME, organism-based, Macaca fascicularis; conditions: in vivo
Cytochrome P450 3A4 = Cytochrome P450 3A4 (Homo sapiens, UniProt P08684); assay: Inhibition of CYP3A4 in human liver microsomes by LC-MS/MS analysis; assay type: ADME, Microsome; how it was run: as §4
Cytochrome P450 3A4, sequence (P08684 whole entry): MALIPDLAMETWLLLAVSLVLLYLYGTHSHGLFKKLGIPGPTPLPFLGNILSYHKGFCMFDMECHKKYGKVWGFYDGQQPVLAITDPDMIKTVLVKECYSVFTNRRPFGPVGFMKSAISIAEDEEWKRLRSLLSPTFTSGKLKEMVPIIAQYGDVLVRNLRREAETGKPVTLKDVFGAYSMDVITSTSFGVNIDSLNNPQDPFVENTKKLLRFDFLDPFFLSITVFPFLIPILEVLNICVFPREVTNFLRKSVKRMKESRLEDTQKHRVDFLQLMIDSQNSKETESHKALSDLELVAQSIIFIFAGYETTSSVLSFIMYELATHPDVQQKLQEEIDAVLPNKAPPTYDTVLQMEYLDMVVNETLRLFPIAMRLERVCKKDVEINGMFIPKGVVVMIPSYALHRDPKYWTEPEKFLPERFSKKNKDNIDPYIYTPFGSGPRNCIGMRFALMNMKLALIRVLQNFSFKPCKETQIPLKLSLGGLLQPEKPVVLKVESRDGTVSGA

Cytochrome P450 2D6, sequence (P10635 whole entry): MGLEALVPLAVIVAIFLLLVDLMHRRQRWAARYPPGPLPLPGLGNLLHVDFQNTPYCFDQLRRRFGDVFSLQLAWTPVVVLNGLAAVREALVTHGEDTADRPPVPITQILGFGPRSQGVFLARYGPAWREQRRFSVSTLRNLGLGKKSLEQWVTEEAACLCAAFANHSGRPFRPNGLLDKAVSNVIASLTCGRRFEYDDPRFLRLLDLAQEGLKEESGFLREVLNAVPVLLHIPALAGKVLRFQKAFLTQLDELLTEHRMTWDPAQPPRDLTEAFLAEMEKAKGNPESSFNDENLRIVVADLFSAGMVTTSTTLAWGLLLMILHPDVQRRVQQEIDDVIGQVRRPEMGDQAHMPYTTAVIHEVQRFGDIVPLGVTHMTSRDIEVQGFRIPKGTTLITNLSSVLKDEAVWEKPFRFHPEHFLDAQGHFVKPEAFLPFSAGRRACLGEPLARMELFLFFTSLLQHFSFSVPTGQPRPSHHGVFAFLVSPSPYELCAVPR
Voltage-gated inwardly rectifying potassium channel KCNH2, sequence (Q12809 whole entry): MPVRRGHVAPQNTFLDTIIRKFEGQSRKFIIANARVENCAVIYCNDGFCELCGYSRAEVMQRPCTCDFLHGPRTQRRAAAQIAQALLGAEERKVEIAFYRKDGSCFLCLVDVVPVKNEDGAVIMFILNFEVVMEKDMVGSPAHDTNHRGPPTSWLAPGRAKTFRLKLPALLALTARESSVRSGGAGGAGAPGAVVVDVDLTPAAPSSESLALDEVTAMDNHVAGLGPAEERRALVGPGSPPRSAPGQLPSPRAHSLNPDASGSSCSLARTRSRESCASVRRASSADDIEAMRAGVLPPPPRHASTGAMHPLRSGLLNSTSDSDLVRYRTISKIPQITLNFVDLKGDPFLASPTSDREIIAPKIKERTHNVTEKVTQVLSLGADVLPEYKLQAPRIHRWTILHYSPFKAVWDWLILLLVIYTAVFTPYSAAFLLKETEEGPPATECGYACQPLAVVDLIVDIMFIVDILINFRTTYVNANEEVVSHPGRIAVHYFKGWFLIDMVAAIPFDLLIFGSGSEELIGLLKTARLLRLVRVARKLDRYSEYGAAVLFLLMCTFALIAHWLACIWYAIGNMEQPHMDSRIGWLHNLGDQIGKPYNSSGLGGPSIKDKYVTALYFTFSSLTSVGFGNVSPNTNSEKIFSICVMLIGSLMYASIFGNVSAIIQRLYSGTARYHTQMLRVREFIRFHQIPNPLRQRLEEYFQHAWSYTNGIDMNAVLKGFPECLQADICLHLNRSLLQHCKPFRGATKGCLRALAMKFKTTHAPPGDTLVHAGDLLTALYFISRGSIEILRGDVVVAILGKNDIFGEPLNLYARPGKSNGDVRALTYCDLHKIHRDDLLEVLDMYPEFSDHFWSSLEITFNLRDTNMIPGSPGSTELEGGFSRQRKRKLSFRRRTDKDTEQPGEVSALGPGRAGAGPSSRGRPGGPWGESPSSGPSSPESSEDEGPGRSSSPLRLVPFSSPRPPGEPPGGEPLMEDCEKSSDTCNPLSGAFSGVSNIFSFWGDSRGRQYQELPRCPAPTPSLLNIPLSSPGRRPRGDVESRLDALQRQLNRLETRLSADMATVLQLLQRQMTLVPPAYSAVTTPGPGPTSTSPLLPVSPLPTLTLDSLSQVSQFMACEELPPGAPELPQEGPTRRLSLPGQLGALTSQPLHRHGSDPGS

## Cc1cc(=O)n(-c2ccc(N3CCC(Cc4ccc(Cl)c(F)c4)CC3)c(Cl)c2)c(C)n1
[1]
  CLint scaled: 77 mL/min/kg
Rattus norvegicus [2]
  Activity: Active
[3]
  half-life: 27 h
[4]
  CLint scaled: 16.7 mL/min/kg
[5]
  Vd: 8.2 L/kg
Cytochrome P450 2D6
  IC50: > 10 µM
[6]
  half-life: 26 h
[7]
  CLint scaled: 11.7 mL/min/kg
[8]
  clearance: 1.67 mL/min/kg
[9]
  Vd: 3.9 L/kg
[10]
  half-life: 14 h
[11]
  half-life: 4.93 h
HFL1 [12]
  Activity: Active
[13]
  clearance: 3.33 mL/min/kg
[14]
  half-life: 0.695 h
[15]
  AUC(0-t): 12900 ng·h/mL
[16]
  Cmax: 1120 ng/mL
HFL1 [17]
  IC50: 60 µM
[18]
  IC50: > 30 µM
Rattus norvegicus [19]
  Activity: Dde
[20]
  AUC(0-t): 4280 ng·h/mL
[21]
  AUC(0-inf): 7980 ng·h/mL
[22]
  half-life: 11 h
[23]
  CLint scaled: 48.6 mL/min/kg
[24]
  Tmax: 1.7 h
[25]
  MTD at 672 h: > 500 mg/kg
[26]
  half-life: 1.18 h
[27]
  clearance: 4.33 mL/min/kg
[28]
  CLint scaled: 24.2 mL/min/kg
[29]
  bioavailability: 105%
[30]
  Cmax: 628 ng/mL
[31]
  AUC(0-t): 11200 ng·h/mL
[32]
  half-life: 1.71 h
[33]
  half-life: 16 h
Cytochrome P450 3A4
  IC50: > 10 µM
